In ChEMBL document CHEMBL4251710, “Antibacterial Muraymycins from Mutant Strains of Streptomyces sp. NRRL 30471” (J Nat Prod, 2018) one finds IC50, MIC and ED50 data, which are given here for 5 molecules.

In assay [1] the target is T1, Phospho-N-acetylmuramoyl-pentapeptide-transferase (Aquifex aeolicus (strain VF5), UniProt O66465).
T1 sequence (O66465 whole entry): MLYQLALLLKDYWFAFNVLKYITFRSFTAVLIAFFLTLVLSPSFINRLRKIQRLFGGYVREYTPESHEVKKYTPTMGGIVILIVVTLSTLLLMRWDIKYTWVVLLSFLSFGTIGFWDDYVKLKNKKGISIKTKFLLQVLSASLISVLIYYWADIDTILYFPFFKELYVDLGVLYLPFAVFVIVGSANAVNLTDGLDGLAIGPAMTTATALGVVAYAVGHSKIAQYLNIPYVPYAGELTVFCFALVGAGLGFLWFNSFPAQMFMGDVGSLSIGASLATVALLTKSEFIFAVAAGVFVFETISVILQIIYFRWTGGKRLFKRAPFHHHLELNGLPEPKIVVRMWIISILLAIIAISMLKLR
The assay can be described thus: Inhibition of Aquifex aeolicus MraY expressed in Escherichia coli C41(DE3) using Park's nucleotide as substrate pretreated for 30 mins followed by substrate addition measured up to 2 mins by fluorescence assay. In outline: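 Purified His-MBP-tagged AaMraY was expressed in E. coli C41(DE3), extracted with DDM, purified on cobalt resin, protease-cleaved and gel-filtered in DM. The enzyme (1 μL at 0.1 mg/mL) was preincubated 30 min at room temperature with inhibitor, undecaprenyl phosphate, pH 7.5 Tris, KCl, MgCl2, 0.1% Triton X-100 and 0–5% DMSO. Dansylated Park's nucleotide was then added. Fluorescence (ex 355/em 520 nm) was followed, and the rate was taken from a linear fit over 0–2 min.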

The target in assay [2] is T2, Phospho-N-acetylmuramoyl-pentapeptide-transferase (Staphylococcus aureus, UniProt P0C1R8).
T2 sequence (P0C1R8 whole entry): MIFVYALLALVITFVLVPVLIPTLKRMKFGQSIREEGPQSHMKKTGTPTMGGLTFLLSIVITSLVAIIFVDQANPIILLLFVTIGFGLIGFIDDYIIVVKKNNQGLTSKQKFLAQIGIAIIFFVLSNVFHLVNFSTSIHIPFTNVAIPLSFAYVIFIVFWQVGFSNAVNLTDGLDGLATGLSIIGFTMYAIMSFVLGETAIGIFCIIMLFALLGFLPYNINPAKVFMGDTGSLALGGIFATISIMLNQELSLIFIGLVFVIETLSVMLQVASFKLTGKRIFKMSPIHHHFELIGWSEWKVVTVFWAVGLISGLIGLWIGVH
Description: Inhibition of Staphylococcus aureus MraY expressed in Escherichia coli membrane using Park's nucleotide as substrate pretreated for 30 mins followed by substrate addition measured up to 2 mins by fluorescence assay. It is filed as cell membranes.

The test system of assay [3] is Escherichia coli. Description: Antimicrobial activity against tolC deficient Escherichia coli JW5503 after 16 hrs by resazurin dye based assay. The format is functional. The note with it: JW5503, 16 h. In outline:
(§1)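 Overnight cultures (16 h, 37 °C) were diluted 1000-fold, grown to OD600 0.4, then diluted 1000-fold again. Cells were exposed to serially diluted compound from a top final concentration of 256 or 32 μg/mL, against a 1% DMSO or water control. Plates were incubated 16 h at 37 °C, read at OD600 normalised to control, then given resazurin for 3 h. The MIC was the lowest concentration inhibiting growth.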

The test system of assay [4] is Escherichia coli. The assay can be described thus: Antimicrobial activity against Escherichia coli BL21(DE3) after 16 hrs by resazurin dye based assay. The format is functional. In outline: as §1
Assay [5] has as its system Staphylococcus aureus. Description: Antimicrobial activity against Staphylococcus aureus subsp. aureus str. Newman after 16 hrs by resazurin dye based assay. It is filed as functional. In outline:
as §1

The test system of assay [6] is Escherichia coli. Description: Antimicrobial activity against Escherichia coli harboring imp mutant. It is filed as functional.
Assay [7] has as its system Staphylococcus aureus. Description: Antimicrobial activity against Staphylococcus aureus infected in mouse. The format is functional.

In brackets after ≈: the same amount, converted by molar mass.

For the molecule `CO[C@H]1[C@H](O[C@H]([C@H]2O[C@@H](n3ccc(=O)[nH]c3=O)[C@H](O)[C@@H]2O)[C@H](NCCCNC(=O)[C@@H](NC(=O)[C@@H](NC(=O)N[C@H](C(=O)O)C(C)C)[C@@H]2CCNC(=N)N2)[C@@H](OC(=O)CCCCCCCCCCC(C)C)C(C)C)C(=O)O)O[C@H](CN)[C@H]1O`, the results for the IC50 in assay [1] and in assay [2] were 0.32 nM and 0.0221 nM, respectively. The MIC against Escherichia coli [3] was found to be 2 µg/mL (≈ 1.73 µM); with Escherichia coli [4], 32 µg/mL (≈ 27.7 µM); with Staphylococcus aureus [5], 6 µg/mL (≈ 5.19 µM).

As to `CO[C@H]1[C@H](O[C@H]([C@H]2O[C@@H](n3ccc(=O)[nH]c3=O)[C@H](O)[C@@H]2O)[C@H](NCCCNC(=O)[C@@H](NC(=O)[C@@H](NC(=O)N[C@H](C(=O)O)C(C)C)[C@@H]2CCNC(=N)N2)[C@@H](OC(=O)CCCCCCCCCCCCC(C)C)C(C)C)C(=O)O)O[C@H](CN)[C@H]1O`, in assay [2], the IC50 was found to be 0.004 nM. Besides, the values for the MIC against Escherichia coli [3], against Escherichia coli [4] and in the assay on Staphylococcus aureus [5] were 4 µg/mL (≈ 3.38 µM), 64 µg/mL (≈ 54 µM) and 2 µg/mL (≈ 1.69 µM), respectively.

Turning to `CO[C@H]1[C@H](O[C@H]([C@H]2O[C@@H](n3ccc(=O)[nH]c3=O)[C@H](O)[C@@H]2O)[C@H](NCCCNC(=O)[C@@H](NC(=O)[C@@H](NC(=O)N[C@H](C(=O)O)C(C)C)[C@@H]2CCNC(=N)N2)[C@@H](O)C(C)C)C(=O)O)O[C@H](CNC(C)=O)[C@H]1O`, the IC50 in assay [1] stood at 1.8 nM; in assay [2] it was 0.093 nM. The MIC in the assay with Escherichia coli [3] is 16 µg/mL (≈ 16.2 µM); against Escherichia coli [4] it was 256 µg/mL (≈ 259 µM); against Staphylococcus aureus [5], more than 32 µg/mL.

Consider `CO[C@H]1[C@H](O[C@H]([C@H]2O[C@@H](n3ccc(=O)[nH]c3=O)[C@H](O)[C@@H]2O)[C@H](NCCCNC(=O)[C@@H](NC(=O)[C@@H](NC(=O)N[C@H](C(=O)O)C(C)C)[C@@H]2CCNC(=N)N2)[C@@H](O)C(C)C)C(=O)O)O[C@H](CN)[C@H]1O`, for which the IC50 in assay [1] was 0.35 nM; in assay [2] it was 0.0157 nM. In addition, the MIC is 1 µg/mL (≈ 1.06 µM) in the assay with Escherichia coli [3], 8 µg/mL (≈ 8.46 µM) with Escherichia coli [4] and more than 32 µg/mL in the assay with Staphylococcus aureus [5].

In the assay with Escherichia coli [6], `CO[C@H]1[C@H](O[C@H]([C@H]2O[C@@H](n3ccc(=O)[nH]c3=O)[C@H](O)[C@@H]2O)[C@H](NCCCNC(=O)[C@@H](NC(=O)[C@@H](NC(=O)N[C@H](C(=O)O)C(C)C)[C@@H]2CCNC(=N)N2)[C@@H](OC(=O)CCCCCCCCCCCCN(O)C(=N)N)C(C)C)C(=O)O)O[C@H](CN)[C@H]1O` displayed an MIC of less than 0.03 µg/mL. In the assay on Staphylococcus aureus [7], the ED50 came out at 1.1 mg/kg.
